This is an account of results in ChEMBL document CHEMBL4004879, “Synthesis of extended conjugated indolyl chalcones as potent anti-breast cancer, anti-inflammatory and antioxidant agents” (Bioorg Med Chem Lett, 2017).

Structures can show the parent of a compound that is named as a salt. Bounds are passed on as bounds.

Series [1] in a line: Antiinflammatory activity assessed as inhibition of heat-induced egg albumin denaturation at 1 mM after 15 mins relative to control. The series is classed as functional. The essentials:
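Egg albumin from fresh hen's egg (0.4 ml) in PBS pH 6.4 with test solution (1 mM), 10 ml total; water as control. Incubated 37±2 °C for 15 min, then heated 70 °C for 5 min. After cooling, absorbance read at 660 nm against vehicle blank. Diclofenac sodium 1 mM as reference. % inhibition of denaturation calculated from test and control absorbances.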

For the next series, the system named is MCF7. The series can be described thus: Cytotoxicity against human MCF7 cells after 48 hrs by SRB assay. The format is functional. To be noted: MCF7, 48 h; for CC50: read-out: LC50 (the source's name). The method, boiled down: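 MCF-7 cells grown in RPMI-1640 with 10% FCS at 37 °C, 5% CO2. Cells with >97% viability (trypan blue) seeded and grown one day, then exposed to several concentrations for 48 h, in triplicate. Fixed with TCA at 4 °C for 1 h, stained with 0.4% SRB, bound dye dissolved in 0.01 M Tris pH 10.4, OD read at 540 nm. GI50 obtained by regression; TGI and LC50 from Ti/Tz.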

Series [2] in a line: Antioxidant activity assessed as inhibition of nitric oxide radical generation at 1 mM using sodium nitroprusside after 150 mins by Griess assay relative to control. The series is classed as functional. The method, boiled down:
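NO generated from 1 ml 10 mM sodium nitroprusside mixed with 1 ml of 1 mM compound in phosphate buffer (0.2 M, pH 7.4). Incubated 25 °C for 150 min, then mixed with 1.0 ml Griess reagent (1% sulphanilamide, 0.1% naphthylethylenediamine dichloride, 2% phosphoric acid). Absorbance read at 546 nm; % inhibition from control and sample absorbances. Ascorbic acid standard; mean of two replicates.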

The nature of series [3]: Antioxidant activity assessed as inhibition of superoxide radical generation at 1 mM after 5 mins by NBT reduction assay relative to control. The format is functional. The essentials:
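1 ml NBT solution ([…]), 1 ml NADH ([…]) and 1 ml compound (1 mM) mixed, all in phosphate buffer pH 7.4. Reaction started with 1 ml PMS ([…]), then incubated 25 °C for 5 min. Absorbance at 560 nm against blank; % inhibition from control and sample absorbances. Ascorbic acid standard; mean of two replicates.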

Series [4] is described as follows: Antioxidant activity assessed as inhibition of DPPH radical generation at 1 mM after 30 mins relative to control. The series is classed as functional. The method, boiled down:
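1 ml of compound (1 mM) mixed with 3.0 ml DPPH (0.5 mmol/L in methanol). Absorbance at 517 nm after 30 min at 37 °C. % scavenging = (A control − A sample)/A control × 100, with control being DPPH alone. Ascorbic acid as standard; mean of two replicates.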

A further series concerns Vero. The series can be described thus: (§1) Cytotoxicity against African green monkey Vero cells after 48 hrs by SRB assay. The series is classed as cell-based. The following applies: chlorocebus sabaeus, vero, 48 h. On the technique in general: In SRB staining, fixed cells bind dye roughly in proportion to their protein.
Series [5] can be described thus: as §1. The format is cell-based. To be noted: chlorocebus sabaeus, Vero cells.

As to `O=C(O)Cc1ccccc1Nc1c(Cl)cccc1Cl`, the inhibition in series [1] was determined as 90.2%.
Turning to `N#C/C(=C\C=C(/Cl)c1ccc(Br)cc1)C(=O)c1c[nH]c2ccc(Br)cc12`, in the series on MCF7, the GI50 was above 100 µM. Further, the TGI with MCF7 is above 100 µM. The CC50 with MCF7 was above 100 µM. The inhibition was found to be 67.5% in series [2], 83.6% in series [3], 90.8% in series [1] and 15.8% in series [4].
For `COc1ccc2[nH]cc(C(=O)/C(C#N)=C/C=C(\Cl)c3ccc(OC)c(OC)c3)c2c1`, the GI50 in the series on MCF7 turned out to be 44.9 µM. This compound also had a TGI in the series with MCF7 above 100 µM. Also, the CC50 with MCF7 was above 100 µM. Moreover, the inhibition in series [2] came to 74.2%; in series [3], 58.2%; in series [1], 87.2%; in series [4], 34.2%.
Consider `COc1cc(/C(Cl)=C/C=C(\C#N)C(=O)c2c(C)[nH]c3ccccc23)cc(OC)c1OC`, for which the GI50 in the series with MCF7 was below 0.1 µM. Further, the TGI in the series on MCF7 was determined as 83.7 µM; in the series on Vero, 42.6 µM. Also, the CC50 in the series on MCF7 was above 100 µM. Besides, the inhibition in series [2] was determined as 74.2%; in series [3], 58.2%; in series [1], 80.7%; in series [4], 14.5%. The LC50 in the series with Vero worked out at 68.3 µM. In series [5], the GI50 at 48 h amounted to 12.4 µM.
On to `COc1ccc(/C(Cl)=C/C=C(\C#N)C(=O)c2c[nH]c3ccccc23)cc1`, for which the GI50 in the series with MCF7 was 47.3 µM. In the series with MCF7, this compound showed a TGI above 100 µM. In addition, the CC50 in the series with MCF7 is above 100 µM. Moreover, the inhibition was determined as 76.9% in series [2], 61.3% in series [3], 80.2% in series [1] and 23.4% in series [4].
As to `COc1cccc2c1C(=O)c1c(O)c3c(c(O)c1C2=O)C[C@@](O)(C(=O)CO)C[C@@H]3O[C@H]1C[C@H](N)[C@H](O)[C@H](C)O1` [DOXORUBICIN HYDROCHLORIDE], in the series on MCF7, the GI50 was below 0.1 µM, the TGI is 11 µM and the CC50 stood at 97.1 µM. For the same compound, in the series on Vero, the LC50 stood at 52.6 µM and the TGI is above 10 µM. Also, in series [5], the GI50 at 48 h amounted to 19 µM.
`COc1ccc(/C(Cl)=C/C=C(\C#N)C(=O)c2c(C)[nH]c3ccccc23)cc1OC` gave a GI50 in the series on MCF7 of 29.6 µM. For the same compound, the values for the TGI with MCF7 and with Vero were 93 µM and 41.1 µM, respectively. In the series with MCF7, the CC50 is above 100 µM. Further, the inhibition came out at 75.8% in series [2], 66.4% in series [3], 79.8% in series [1] and 22.4% in series [4]. The compound also registered an LC50 in the series on Vero of 65.9 µM. This compound also yielded a GI50 at 48 h in series [5] of 11.8 µM.
Regarding `COc1ccc(/C(Cl)=C/C=C(\C#N)C(=O)c2c[nH]c3ccc(OC)cc23)cc1`, in the series with MCF7, the GI50 turned out to be 87.1 µM. The TGI in the series with MCF7 was above 100 µM. Also, the CC50 in the series on MCF7 was above 100 µM. In addition, the inhibition is 41.6% in series [2], 60.7% in series [3], 79.5% in series [1] and 16.7% in series [4].
`COc1ccc(/C(Cl)=C/C=C(\C#N)C(=O)c2c[nH]c3ccc(Br)cc23)cc1OC` yielded a GI50 in the series with MCF7 of 31.9 µM. In addition, the TGI in the series on MCF7 was above 100 µM; in the series on Vero it was 38.4 µM. In the series on MCF7, the CC50 was above 100 µM. Further, the inhibition was 57.5% in series [2], 80.9% in series [3], 21.1% in series [1] and 11.8% in series [4]. The LC50 with Vero was found to be 51.8 µM. In series [5], halving of growth (GI50 at 48 h) required 8.2 µM.
As for `COc1cc(/C(Cl)=C/C=C(\C#N)C(=O)c2c[nH]c3ccc(Br)cc23)cc(OC)c1OC`, the GI50 in the series on MCF7 was determined as 30.8 µM. Moreover, the figures for the TGI with MCF7 and in the series with Vero were 96.5 µM and 22.1 µM, respectively. In the series on MCF7, the CC50 was above 100 µM. For the same compound, the inhibition in series [2] came out at 36.7%; in series [3], 50%; in series [1] it was 90.8%; in series [4], 26.3%. For the same compound, the LC50 in the series with Vero stood at 41.5 µM. In addition, halving of growth in series [5] (GI50 at 48 h) required 7.6 µM.
In the series with MCF7, `N#C/C(=C\C=C(/Cl)c1ccc(Br)cc1)C(=O)c1c[nH]c2ccccc12` returned a GI50 of 72.5 µM. The compound also showed a TGI in the series with MCF7 of 81.5 µM. In the series on MCF7, the CC50 was above 100 µM. Moreover, the inhibition in series [2] amounted to 76.7%; in series [3], 65.5%; in series [1], 38.5%; in series [4] it was 18.4%.
As to `COc1cc(/C(Cl)=C/C=C(\C#N)C(=O)c2c[nH]c3ccccc23)cc(OC)c1OC`, the 50% growth inhibitory concentration (GI50) with MCF7 is 4 µM. Besides, the values for the TGI in the series on MCF7 and with Vero were 94.3 µM and 35.9 µM, respectively. In addition, the CC50 in the series with MCF7 was above 100 µM. Also, the inhibition stood at 73.3% in series [2], 59.1% in series [3], 86.2% in series [1] and 21.1% in series [4]. This compound also had an LC50 in the series on Vero of 54.2 µM. This compound registered a GI50 at 48 h in series [5] of 16.2 µM.
Regarding `COc1ccc(/C(Cl)=C/C=C(\C#N)C(=O)c2c(C)[nH]c3ccccc23)cc1`, the GI50 in the series on MCF7 was determined as 56.7 µM. Also, the TGI in the series with MCF7 was above 100 µM. For the same compound, in the series on MCF7, the CC50 was above 100 µM. In addition, the inhibition in series [2] was found to be 74%; in series [3], 63.1%; in series [1] it was 83.1%; in series [4] it was 34.2%.
In the series on MCF7, `COc1ccc(/C(Cl)=C/C=C(\C#N)C(=O)c2c[nH]c3ccccc23)cc1OC` yielded a GI50 of 44.2 µM. In addition, the TGI in the series on MCF7 is above 100 µM. In the series on MCF7, the CC50 was above 100 µM. Further, the inhibition came to 75% in series [2], 63.6% in series [3], 85.3% in series [1] and 15.8% in series [4].
As to `COc1ccc2[nH]cc(C(=O)/C(C#N)=C/C=C(\Cl)c3ccc(Br)cc3)c2c1`, the GI50 with MCF7 is 79.9 µM. In the series with MCF7, this compound displayed a TGI above 100 µM. The CC50 with MCF7 was above 100 µM. Besides, the inhibition in series [2] was found to be 76.7%; in series [3], 54.5%; in series [1] it was 88.1%; in series [4], 40.8%.
In the series on MCF7, `COc1ccc2[nH]cc(C(=O)/C(C#N)=C/C=C(\Cl)c3cc(OC)c(OC)c(OC)c3)c2c1` showed a GI50 of 39.2 µM. Also, the values for the TGI in the series on MCF7 and with Vero were above 100 µM and 12.1 µM, respectively. In the series with MCF7, the CC50 was above 100 µM. The inhibition in series [2] was determined as 68.3%; in series [3], 50%; in series [1], 84.4%; in series [4], 46%. Further, in the series on Vero, the LC50 is 45.2 µM. This compound also yielded a GI50 at 48 h in series [5] of 9.5 µM.
Regarding `Cc1[nH]c2ccccc2c1C(=O)/C(C#N)=C/C=C(\Cl)c1ccc(Br)cc1`, in the series with MCF7, the GI50 turned out to be 73.9 µM. This compound also came in with a TGI with MCF7 of 73.8 µM. The CC50 with MCF7 is above 100 µM. In addition, the inhibition in series [2] came out at 78.3%; in series [3], 69.1%; in series [1] it was 85.3%; in series [4], 15.8%.
For `O=C1O[C@H]([C@@H](O)CO)C(O)=C1O`, the values for the inhibition in series [2], in series [3] and in series [4] were 42.6%, 74.1% and 44.2%, respectively.
In the case of `COc1ccc(/C(Cl)=C/C=C(\C#N)C(=O)c2c[nH]c3ccc(Br)cc23)cc1`, the GI50 in the series on MCF7 worked out at 80.3 µM. The compound also had a TGI with MCF7 above 100 µM. In the series on MCF7, the CC50 was above 100 µM. The inhibition in series [2] was found to be 56.2%; in series [3], 62.2%; in series [1], 78.2%; in series [4] it was 15.6%.

A word on the inhibition: it is the drop in the measured response relative to a control, in per cent. By GI50 is commonly meant the concentration giving 50% growth inhibition. In general, TGI refers to the concentration at which net growth stops. By LC50 is commonly meant the concentration lethal to half of the exposed cells or organisms.
